Experimental data published in ChEMBL document CHEMBL2057074, “Design, synthesis and biological activity of 6-substituted carbamoyl benzimidazoles as new nonpeptidic angiotensin II AT₁ receptor antagonists” (Bioorg Med Chem, 2012).
Where a chain is given by its changes, count along the chain named. pIC50: −log10 of the molar value. ≈ marks a conversion by molar mass, not a printed value.

Key:
[1] = Toxicity against Photobacterium phosphoreum expressing T3 mutation after 15 mins by Microtox assay; format: organism-based
Summary of the method: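 Microtox test with luminescent Photobacterium phosphoreum. Samples were incubated with bacteria for 15 min before reading inhibition of bacterial luminescence, testing up to the saturated concentration level. LC50 is the concentration in water inhibiting 50% of the test batch.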

[2] = molecular target: T1, Type-1 angiotensin II receptor (Homo sapiens, UniProt P30556); assay: Displacement of [125I]Sar1Ile8-Ang2 from angiotensin AT1 receptor after 180 mins by gamma counting
T1 sequence (P30556 whole entry): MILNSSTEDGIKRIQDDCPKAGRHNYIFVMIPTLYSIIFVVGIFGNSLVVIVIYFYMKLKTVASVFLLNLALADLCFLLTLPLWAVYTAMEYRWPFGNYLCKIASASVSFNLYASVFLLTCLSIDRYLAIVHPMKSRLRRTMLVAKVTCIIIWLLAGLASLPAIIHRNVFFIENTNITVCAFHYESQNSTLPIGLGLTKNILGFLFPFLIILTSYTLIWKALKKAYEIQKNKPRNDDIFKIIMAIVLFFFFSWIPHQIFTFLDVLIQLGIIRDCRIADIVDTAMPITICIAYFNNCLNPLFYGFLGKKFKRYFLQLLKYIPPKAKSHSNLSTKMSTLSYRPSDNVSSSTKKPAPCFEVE

[3] = molecular target: T2, Type-1 angiotensin II receptor (Oryctolagus cuniculus, UniProt P34976); assay: Antagonist activity at AT1 receptor in Japanese white rabbit thoracic aorta assessed as inhibition of […] contraction incubated 30 mins post KCl-induction for 1 hr; format: functional, tissue-based; settings: read-out: pA2 (converted)
T2 sequence (P34976 whole entry): T1 sequence (P30556 whole entry) with I2M, V49A, I254V, I270V, R272H, R311K, T349S, A353V
Summary of the method: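 Isolated rabbit aortic strips equilibrated 1 h with washes every 15 min. 67 mM KCl was given first to check tissue sensitivity and set the maximal contractile response. After a 30 min washout, test substances or their vehicles were added and contractile responses recorded.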

[4] = test system: Rattus norvegicus; assay: Antihypertensive activity in non-fasted spontaneous hypertensive rat assessed as decrease in mean arterial blood pressure at 10 mg/kg, po by tail plethysmography relative to control; format: functional, Artery
Summary of the method: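 Male SHR aged 19–21 weeks, conscious and unanesthetised, six per group; controls got vehicle at 10 mL/kg. […] Blood pressure and heart rate measured by tail plethysmography after a warming period; data given as means SEM.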

SMILES | LC50 at 0.25 h [1] | pIC50 [2] | Kb [3] | Activity [4]
CCCc1nc2c(C)cc(-c3nc4ccccc4n3C)cc2n1Cc1ccc(-c2ccccc2C(=O)O)cc1 | 100 µg/mL (≈ 194 µM) |  |  | 
CCCc1nc2c(C)cc(C(=O)NCc3ccccc3)cc2n1Cc1ccc(-c2ccccc2-c2nnn[nH]2)cc1 | 64 µg/mL (≈ 118 µM) | 6.39 |  | 
CCCc1nc2c(C)cc(C(=O)NCc3ccccc3OC)cc2n1Cc1ccc(-c2ccccc2-c2nnn[nH]2)cc1 | 66 µg/mL (≈ 115 µM) | 7.71 |  | 
CCCc1nc2c(C)cc(C(=O)NCc3cccc(OC)c3)cc2n1Cc1ccc(-c2ccccc2-c2nnn[nH]2)cc1 | > 100 µg/mL | 7.11 |  | 
CCCc1nc2c(C)cc(C(=O)NCc3ccc(OC)cc3)cc2n1Cc1ccc(-c2ccccc2-c2nnn[nH]2)cc1 | > 100 µg/mL | 6.93 |  | 
CCCc1nc2c(C)cc(C(=O)NCc3ccc(OC)c(OC)c3)cc2n1Cc1ccc(-c2ccccc2-c2nnn[nH]2)cc1 | > 100 µg/mL | 7.01 |  | 
CCCc1nc2c(C)cc(C(=O)NCCc3ccccc3)cc2n1Cc1ccc(-c2ccccc2-c2nnn[nH]2)cc1 | > 100 µg/mL | 8.89 | 4.79 nM | 
CCCc1nc2c(C)cc(C(=O)NCC(C)c3ccccc3)cc2n1Cc1ccc(-c2ccccc2-c2nnn[nH]2)cc1 (stereo not drawn) | > 100 µg/mL | 9.05 | 1.7 nM | >30 mmHg
CCCc1nc2c(C)cc(C(=O)NCCc3cccc(OC)c3)cc2n1Cc1ccc(-c2ccccc2-c2nnn[nH]2)cc1 | > 100 µg/mL | 8.59 | 14.8 nM | 
CCCc1nc2c(C)cc(C(=O)NCCc3ccc(OC)cc3)cc2n1Cc1ccc(-c2ccccc2-c2nnn[nH]2)cc1 | > 100 µg/mL | 7.65 |  | 
CCCc1nc2c(C)cc(C(=O)NCCc3cc(OC)ccc3OC)cc2n1Cc1ccc(-c2ccccc2-c2nnn[nH]2)cc1 | > 100 µg/mL | 7.11 |  | 
CCCc1nc2c(C)cc(C(=O)NCCc3ccc(OC)c(OC)c3)cc2n1Cc1ccc(-c2ccccc2-c2nnn[nH]2)cc1 | > 100 µg/mL | 8.43 | 1.82 nM | 
CCCc1nc2c(C)cc(C(=O)NCCc3ccccc3F)cc2n1Cc1ccc(-c2ccccc2-c2nnn[nH]2)cc1 | 17 µg/mL (≈ 29.6 µM) | 7.42 |  | 
CCCc1nc2c(C)cc(C(=O)NCCc3ccc(F)cc3)cc2n1Cc1ccc(-c2ccccc2-c2nnn[nH]2)cc1 | 60 µg/mL (≈ 105 µM) | 6.68 |  | 
CCCCc1nc(Cl)c(CO)n1Cc1ccc(-c2ccccc2-c2nn[nH]n2)cc1 [LOSARTAN] | 331 µg/mL (≈ 783 µM) |  |  | 
